Activity data for two compounds are collected here from ChEMBL document CHEMBL5712902, “Enhanced Anti-lymphoma Activity of CAR19-iNKT Cells Underpinned by Dual CD19 and CD1d Targeting” (Cancer Cell, 2018).

The subject of data set [1] is U-266. Put plainly: Upregulation of CD1D mRNA expression in human U-266 cells at 10^-6 M upto 96 hrs by RT-PCR analysis. In kind it is functional, cell-based. The settings on record: dose 1.0 10^-6M. The essentials: (§1)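 U266 cells were harvested in exponential growth and treated with 10^-6 M ATRA, 10^-6 M GSK343, or both, each diluted from a 1 mM 1000x PBS stock. Vehicle control was 0.01% DMSO. Incubation ran up to 96 hr, then CD1D mRNA was read by RT-PCR or CD1d protein by flow cytometry at set time points.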

The test system of data set [2] is U-266. Put plainly: Upregulation of CD1D protein expression in human U-266 cells at 10^-6 M upto 96 hrs by flow cytometric analysis. In kind it is functional, cell-based. The settings on record: dose 1.0 10^-6M. In a few lines:
as §1
(In general: A flow cytometer gives signals particle by particle.)

Data set [3] relates to CLL cell. In words: Upregulation of CD1D mRNA expression in human CLL cells at 10^-6 M upto 96 hrs by RT-PCR analysis. In kind it is functional, cell-based. The settings on record: dose 1.0 10^-6M. The essentials:
(§2)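 Primary CLL cells were treated with 10^-6 M ATRA, freshly prepared in DMSO, protected from light and diluted to a 1 mM 1000x stock in PBS. Vehicle control was 0.01% DMSO. Cells were incubated for up to 96 hr, then CD1d was read by RT-PCR for mRNA or flow cytometry for surface protein at set time points.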

For data set [4], the system named is CLL cell. Put plainly: Upregulation of CD1D protein expression in human CLL cells at 10^-6 M upto 96 hrs by flow cytometric analysis. Format: functional, cell-based. The settings on record: dose 1.0 10^-6M. The essentials:
as §2

Data set [5] can be described thus: Cytotoxicity against human CLL cells assessed as reduction in cell viability at 10^-6 M after 48 to 96 hrs by tryphan blue assay. In kind it is toxicity, cell-based. The conditions noted are these: 1 µM, time 48-96 hrs, dose 1 10^-6M.
The subject of data set [6] is U-266. Put plainly: Upregulation of CD1D mRNA expression in human U-266 cells at 10^-6 M upto 96 hrs in presence of GSK343 by RT-PCR analysis. Format: functional, cell-based. The settings on record: dose 1.0 10^-6M. In a few lines: as §1
Data set [7] deals with U-266. In words: Upregulation of CD1D protein expression in human U-266 cells at 10^-6 M upto 96 hrs in presence of GSK343 by flow cytometric analysis. The conditions noted are these: dose 1.0 10^-6M. In kind it is functional, cell-based. The essentials:
as §1

Calls of active or inactive are those of the source. No cut-off for these calls is given here.

As to `CCCc1cc(C)[nH]c(=O)c1CNC(=O)c1cc(-c2ccnc(N3CCN(C)CC3)c2)cc2c1cnn2C(C)C`, the result with U-266 [1] and in the data set with U-266 [2] was inactive.

For `CC1=C(/C=C/C(C)=C/C=C/C(C)=C/C(=O)O)C(C)(C)CCC1` [TRETINOIN], the outcome in the data set on CLL cell [3], in the data set on CLL cell [4], in the data set on U-266 [6] and in the data set with U-266 [7] was Active. In data set [5], the Activity entry is “Non-Toxic”.
